Bioassay records from PubChem BioAssay.
This excerpt belongs to a sample that is enriched for hits.
LANA-nucl inh: inhibitors of KSHV LANA binding to nucleosomes. FITC-LANA1-23 / chicken nucleosome fluorescence polarization; hits give low values. z-score (concentration not given with the values). 51,000 tested, 0.3% active;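 active = both repeat wells score below -2 in polarization z-score versus plate sample wells, excluding overly bright wells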
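Assay system: FITC-LANA peptide and chicken nucleosomes; input: 240 nM purified chicken nucleosomes (480 nM peptide binding sites), final; also added: 50 nM FITC-LANA1-23 probe; medium: TEN-BT buffer, pH 7.5; doses: pin-transferred compound, 100 nL; times: 10–45 min, room temperature; technique: fluorescence polarization; replication: duplicates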
Ab BasE inh: blocks the Acinetobacter baumannii siderophore enzyme BasE | inhibition, % (concentration not given with the values) | purified BasE, fluorescence polarization binding displacement | 84,000 tested, 0.1% active | AID 485350; in the data active = inhibition above about 25%, passing the limit was not always enough;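 also: 0% = negative plate control signal and 100% = positive plate control signal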
* marks the source's active call; other numbers are inactive results; . = no result given; ! = repeats disagree.

SMILES | LANA-nucl inh | Ab BasE inh
CC(C)c1ccc(C2=CC(=O)C=CC2=O)cc1 | 0.662 | 2.3
Cc1ccnc(Cl)c1N | 0.0355 | 44.6*
Cc1ccc(C(=O)CSc2nc(C)cc(C)c2C#N)cc1 | -1.45 | 0.0
CCCCc1cc(=O)oc2c(CN(C)C)c(O)ccc12 | 0.708 | 20.0
CC1CCN(S(=O)(=O)N2CCCC(C(=O)Nc3ccccc3C(=O)c3ccccc3)C2)CC1 (stereo not drawn) | -2.23* | -0.4
O=c1[nH]c(=O)c2nc3cc(C(F)(F)F)ccc3nc2[nH]1 | -2.92* | 13.3
COC(=O)c1ccc(Oc2nc(Nc3cccc(C)c3C)nc(N3CCC(C)CC3)n2)cc1 | . | 0.9
O=C(c1ccc(O)cc1)c1ccc(O)cc1O | 0.208 | 31.3*
COc1ccc(S(=O)(=O)c2ccc(O)cc2)cc1 | 0.132 | 51.2*
Cn1c(-c2oc3nc(-c4ccccc4)cc(-c4ccco4)c3c2N)n[nH]c1=S | -2.32* | 2.6
COc1ccc(CNC(=O)c2ccc(CNC(N)=O)cc2)cc1 | . | 1.7
Cc1ccccc1OCC1=NN2C(=N)/C(=C\c3ccc(SCc4ccco4)o3)C(=O)N=C2S1 | 3.1 | -2.9
CCN(CC)c1ccc(/C=N/N(CCC#N)C2=NS(=O)(=O)c3ccccc32)cc1 | -8.37* | 10.7
COC(=O)c1cc(NC(=O)C2CCCN(S(=O)(=O)N3CCC(C)CC3)C2)cc(C(=O)OC)c1 (stereo not drawn) | -1.51 | 1.2
Cn1c(SCc2ccccc2Cl)nnc1-c1oc2nc(-c3ccccc3)cc(-c3ccco3)c2c1N | -0.258 | -6.5
CCN(Cc1nc2ccccc2c(=O)[nH]1)Cc1nc2cc(C(F)(F)F)ccc2c(=O)[nH]1 | . | -0.5
Nc1cccnc1Nc1ccccc1 | -3.06* | 23.8
O=C(CSc1nnc(-c2ccc(OC(F)F)cc2)o1)NCC12CC3CC(CC(C3)C1)C2 | . | 0.9
O=C(c1ccccc1)c1cnc2cc3c(cc2c1N1CCN(c2ccccc2)CC1)OCCO3 | -0.869 | 1.8
CC(C)(C)CC(C)(C)NC(=O)Nc1cccc(Cl)c1 | -2.02* | 1.9
O=C1c2c(O)ccc(O)c2C(=O)c2c(NCCNCCO)ccc(NCCNCCO)c21 | -9.06* | 0.9
COCc1cc(C)nc(SCC(=O)c2ccc(O)c(O)c2)c1C#N | . | 37.0*
O=C(Oc1cccc2cccnc12)c1cc(C(F)(F)F)cc(C(F)(F)F)c1 | . | 42.4*
Cc1oc2ncn(CC(C)C)c(=O)c2c1C(=O)N=C1NC(=O)CS1 | . | -1.7
COc1ccccc1C1C=C(c2cccnc2)Nc2nc3ccccc3n21 (stereo not drawn) | -4.8* | 28.8
SMILES | LANA-nucl inh | Ab BasE inh
CC(=O)N1N=C(c2cccc(I)c2)OC1c1ccncc1 (stereo not drawn) | -0.146 | 59.1*
Oc1ccc(Cl)c2cccnc12 | -0.116 | -1.2
O=C1NC2(Cc3ccccc3C2)Nc2ccccc21 | -2.05* | 1.6
NC1=NC2(CCSC2)n2c(nc3ccccc32)N1 (stereo not drawn) | . | -1.9
CCOC(=O)c1ccc2nsnc2c1 | 0.364 | 0.1
CN1CCN(C(=O)c2ccc3c(c2)S(=O)(=O)c2ccccc2C3=O)CC1 | . | 0.5
Nn1c(NNC(=O)c2ccccc2)nnc(-c2cccs2)c1=O | . | 1.8
COc1ccc(N2CCN(C(=O)c3ccccc3OC)CC2)cc1 | -0.529 | -2.6
COc1cc2[nH]c(=O)n(CCCC(=O)N3CCN(c4ccc(Cl)cc4)CC3)c(=O)c2cc1OC | -0.858 | 0.7
Cn1c(=O)n(C)c2cc(C=C3C(=O)c4ccccc4C3=O)ccc21 | -0.477 | -14.8
O=C(O)C1CCCN1C(=O)c1ccco1 (stereo not drawn) | -0.0585 | 0.8
Cc1cc(C)cc(-n2ccn3c(CCCC(=O)O)nnc3c2=O)c1 | 2.15 | -0.4
O=C(NCc1ccccc1)c1cccnc1Nc1ccccc1 | -1.1 | 0.4
CCOC(=O)C1=C(O)CCN(C)C1 | . | 2.8
O=C(CSc1ncccn1)N1CCc2ccccc2C1 | 0.45 | 1.2
CC(=O)n1cc(/C=N/NC(=O)c2cccc(O)c2)c2ccccc21 | 0.467 | 27.7*
COc1ccc(N2CCN(C(=O)c3ccc(-n4cnnc4)cc3Cl)CC2)cc1 | -2.04* | 2.8
CN(C)C(=O)N(C)C1CCS(=O)(=O)C1 (stereo not drawn) | -1.53 | -1.0
N#CCCN(/N=C/c1ccccc1)C1=NS(=O)(=O)c2ccccc21 | . | 2.5
O=C1C=CC(=O)c2c(Cl)ccc(Cl)c21 | -0.036 | 79.9*
CN(C)c1ccc2c(c1)S(=O)(=O)c1cc(N(C)C)ccc1C2=O | -3.99* | 33.0
COc1ccc(C(=O)c2ccccc2)c(O)c1 | -0.266 | 0.4
Cc1cc(C)c(C#N)c(SCC(=O)N(c2ccccc2)C2CCS(=O)(=O)C2)n1 (stereo not drawn) | . | -1.2
C1CNCCN1 | 1.55 | -2.1
Nc1nnc(-c2cccs2)c(=O)n1N | . | 30.6*
SMILES | LANA-nucl inh | Ab BasE inh
COc1ccc(S(=O)(=O)NNC(N)=S)cc1 | 0.255 | -0.6
CC(=O)Nc1cccc(-c2nnc(SCc3cccc(Cl)c3)n2C)c1 | -0.53 | 1.9
O=C(c1ccc(S(=O)(=O)NCc2ccco2)cc1)N1CCN(c2ncccn2)CC1 | . | -1.5
C/C(Cn1nnc2ccccc21)=N/OC(=O)c1c(F)cccc1F | 0.504 | 52.7*
Cc1ccc(CCNC(=O)c2ccc3nc(-c4ccco4)c(-c4ccco4)nc3c2)cc1 | -0.774 | 0.1
O=c1[nH]c2c(s1)C=Nc1cc3ccccc3cc1N2 | -2.27* | 23.1
Cc1ccnc(SCC(=O)N2CCc3ccccc3C2)n1 | . | 39.5*
COc1ccccc1C1C2=C(CC(C)(C)CC2=O)Nc2nc3ccccc3n21 (stereo not drawn) | -0.738 | 1.1
O=C(COc1ccccc1)OC1OCCOC1OC(=O)COc1ccccc1 (stereo not drawn) | . | -1.0
Cc1ccccc1OCC1=NN2C(=N)/C(=C/c3ccc(N(C)C)cc3)C(=O)N=C2S1 | -4.76* | 11.0
COC(=O)c1cc(-c2cocc2C=C(C#N)C#N)ccc1Cl | -4.66* | 6.9
CCOCC(=O)NCc1ccc(OC)cc1 | 0.308 | -1.0
O=C(c1cnn(-c2cccc(F)c2)c1-n1cccc1)N1CCCC1 | . | 3.0
O=C(Oc1cccc2cccnc12)c1ccccc1 | -0.04 | 1.8
Nc1ccc2nsnc2c1 | -3.07* | 25.7
O=C1CC(N2CCN(c3ccc(O)cc3)CC2)C(=O)N1c1ccc(Cl)c(C(F)(F)F)c1 (stereo not drawn) | . | -0.3
CC1SC(C)C(=O)N(CC(=O)Nc2ccc3c(c2)OCCO3)C1=O (stereo not drawn) | -0.629 | 1.7
COc1ncnc(Cl)c1N | 0.219 | -1.0
O=C1NC2(CCCCC2)Nc2ccccc21 | 0.318 | 0.0
CCC(=O)Nc1cccc(C2=NN(C(C)=O)C(c3ccc(F)cc3)O2)c1 (stereo not drawn) | -1.06 | 0.0
O=C(N/N=C/c1c[nH]c2ccccc12)c1cccc(O)c1 | -0.365 | 20.6
COC(=O)c1cnn(-c2c(Cl)cccc2Cl)c1C=C(C#N)C#N | -0.881 | 3.5
Cc1ccc2c(c1)c(N=NC(=O)CCc1ccccc1)c(O)n2C(C)C | . | 5.6
Oc1ccc(Br)c2cccnc12 | 1.01 | 56.8*
CCc1nc2ccc(C(=O)NCCc3ccco3)cc2nc1CC | -2.17* | 1.7
CC(Cn1nnc2ccccc21)C(=O)O (stereo not drawn) | . | 4.2
C1COCCNCCOCCN1 | -2.63* | -2.0
COc1ccc(Nc2cc(C)c3cc(NC(=O)c4ccco4)ccc3n2)cc1 | -0.252 | -0.4
CC[C@@]1(O)C(=O)OCc2c1cc1n(c2=O)Cc2cc3c(CN(C)C)c(O)ccc3nc2-1 | -9.04*! | 15.3
Cn1c(=O)c(=O)[nH]c2c(=O)oc3ccccc3c21 | -0.307 | 1.8
